# Assay outcomes from PubChem BioAssay.
# Compounds with a hit are over-represented: about 4.9% of the library has one in this group of screens.
# APP 5'UTR act: activates APP 5'UTR luciferase reporter. SH-SY5Y APP 5'UTR luciferase reporter, luminescence; zero percent = DMSO vehicle wells. activation, % at 2 µM. actives 1% (n = 190,000);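 active = activation above a set limit, based on mean plus 3 SD of controls, cut at about 140% in these data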
# STAT3 act-1: STAT3 signaling activation. U3A cells, IL-6 STAT3-luciferase reporter, luminescence; 100% = signal with IL-6 EC80 alone. activation (% of control), % at 5.6 µM. actives 0.91% (n = 190,000);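 active = activation above the screen-wide mean of compound activation plus 3 SD, cut at about 130% in these data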
#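 Material: STAT3-luciferase reporter U3A cells. Controls: IL-6-treated wells, 100% activation. Read-out: % activation versus median of IL-6-stimulated wells. Probe or stimulus: IL-6 stimulus at 33 ng/mL final. Timing: compound 1 h, then IL-6 6 h at 37 °C. Signal: reporter luminescence signal.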
# NF-kB neuron act: compounds increasing NF-kB expression in human neuronal cells. actives 1.6% (n = 190,000). NF-kB reporter expression; stronger effect = higher value. AID 1239. fold change at 12.5 µM; in the data active = fold change above about 3.3
# STAT1 inh: STAT1 signaling inhibition; actives 0.35% (n = 200,000); AID 920; inhibition, % at 5.5 µM; NIH 3T3 STAT1-luciferase reporter, IFN-gamma, luminescence;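 active = inhibition above a set limit, the mean inhibition across all tested compounds plus 3 SD, cut at about 34% in these data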
# STAT3 inh: inhibitors of IL-6 induced STAT3 signaling; actives 0.89% (n = 190,000); inhibition, % at 5.5 µM; U3A cells, IL-6 STAT3-luciferase reporter, luminescence; host cell line lacks STAT1;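 active = inhibition above the mean inhibition across all screened compounds plus 3 SD, cut at about 44% in these data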
# STAT1 act-1: activators of IFN-gamma induced STAT1 signaling. NIH 3T3 STAT1-luciferase reporter, luminescence; 100% = IFN-gamma alone, no compound. activation (% of control), % at 5.5 µM. actives 2.6% (n = 200,000);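 active = activation above the screen-wide mean activation plus 3 SD, cut at about 130% in these data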
# STAT3 act-2: confirmation of STAT3 signaling activators | shares compounds with STAT3 act-1 | U3A STAT3-luciferase reporter, IL-6 potentiation, luminescence; U3A cells lack STAT1; 100 means same as IL-6 alone | potentiation (% of control), % at 5.7 µM | actives 64% (n = 1,200);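 active = percent activation of the STAT3 luciferase reporter above a set limit taken from the earlier primary screen, cut at about 130% in these data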
# NFkB act 2: activates NF-kappaB, counter-screen to STAT3 activators | shares compounds with STAT3 act-1 | human cells, NF-kappaB reporter activation | activation (% of control), % at 5.7 µM | actives 11% (n = 1,200); in the data active = activation above about 120%;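 also: reporter induced by TNF-alpha stimulation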
# STAT1 act-2: activates STAT1, counter-screen to STAT3 activators; shares compounds with STAT3 act-1; NIH 3T3 STAT1-luciferase reporter, IFN-gamma, luminescence; activation (% of control), % at 5.7 µM; actives 13% (n = 1,200);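 active = activation above the solvent-only control well mean plus 3 SD, set per screening run, cut at about 120% in these data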
# Hits are given with their value; n = inactive; x = no result shown; ! = a repeat was not active.
SMILES,APP 5'UTR act,STAT3 act-1,NF-kB neuron act,STAT1 inh,STAT3 inh,STAT1 act-1,STAT3 act-2,NFkB act 2,STAT1 act-2
CCOc1ccc(N(Cc2nnc3n2CCCCC3)C(=O)Nc2cccc(C)c2)cc1,n,n,n,n,n,n,x,x,x
C/C(=N\S(=O)(=O)c1ccc(C)cc1)N1CCN(S(=O)(=O)c2ccccc2)C1C(C)C (centres undefined),n,n,n,n,n,n,x,x,x
CCOC(=O)c1[nH]c2ccccc2c1NC(=S)Nc1cc(C)ccc1C,n,155.0,n,n,n,n,149.8,n,n
O=C(CN1CCNCC1)Nc1ccc(Oc2ccccc2)cc1,n,141.5,n,n,n,n,139.0,n,n
O=C(CCc1nnc(Cc2ccc3c(c2)OCO3)o1)NCc1nc2ccccc2s1,n,148.8,n,n,n,n,141.7,n,n
O=C(NCCc1ccccc1)C1CCC(CNc2nc(=S)[nH]c3ccccc23)CC1 (centres undefined),n,n,n,n,n,n,x,x,x
Cc1nn(-c2ccccc2)c2sc(C(=O)N3CCOCC3)cc12,n,176.6,n,n,n,n,188.7,128.9,135.4
CC(C)c1ccc(C2C3=C(COC3=O)Nc3cc4c(cc32)OCO4)cc1 (centres undefined),n,151.4,n,n,n,n,n,137.8,n
CCCCNC(=S)N/N=C1\C(=O)c2cccc3cccc1c23,n,n,n,n,n,n,x,x,x
CC(C)(C)c1ccc(/C=C/C(=O)N2CCN(c3ncccn3)CC2)cc1,n,n,n,n,n,n,x,x,x
Nc1ccc(Nc2nc(-c3ccncc3)cs2)cc1,n,n,n,n,n,n,x,x,x
COc1cc(/C=N/NC(=S)NC(C)C)ccc1OCC(=O)Nc1c(C)cc(C)cc1C,n,146.9,n,n,n,n,137.5,n,n
CCOC(=O)c1cn2c3c(c(F)c(F)cc3c1=O)SC(N1CCOCC1)=N2,n,n,x,n,n,n,x,x,x
CCOC(=O)COc1ccc(S(=O)(=O)NCCC2=CCCCC2)cc1,n,n,n,n,n,n,x,x,x
Cc1oc(-c2ccccc2)nc1C(=O)Nc1nccs1,n,140.5,n,n,n,n,142.1,n,n
O=C(NCCOc1ccc(Cl)cc1)c1ccc2ccccc2n1,n,n,n,n,n,n,x,x,x
CC1(C)CC(=O)C(=C2SCCCS2)C(=O)C1,n,n,n,n,n,n,x,x,x
COC(=O)c1cc2c(C)nn(-c3ccccc3)c2s1,n,158.2,n,n,n,n,139.2,n,n
Cc1csc(-c2coc3cc(O)cc(C)c3c2=O)n1,n,148.1,n,n,n,n,159.9,n,130.8
COc1ccc2nc(C)cc(SCC(=O)O)c2c1,n,139.6!,n,n,n,n,n,n,n
CCC1=Nc2cc(C(=O)NCc3ccco3)ccc2Sc2ccc(C)cc21,n,144.9,n,n,n,n,n,154.3,n
CN(C)C(=O)C1C2NC(=S)N(c3cccc(Cl)c3)C1(C)Oc1ccc(Cl)cc12 (centres undefined),n,n,n,n,n,n,x,x,x
COc1cccc(C2=Nn3c(nnc3-c3ccccc3O)SC2)c1,n,n,n,n,n,n,x,x,x
Cc1cc(-c2nn(-c3ccccc3F)cc2CN(C)CC(O)CO)c(C)s1 (centres undefined),n,n,n,n,n,n,x,x,x
CCCCCn1c(=O)[nH]c2cc(C(=O)NCc3ccc4c(c3)OCO4)ccc2c1=O,n,n,n,n,n,n,x,x,x
CC1Cc2ccccc2N1Cc1cc(=O)n2ccsc2n1 (centres undefined),n,145.7,n,n,n,n,152.2,n,n
CC1CCN(C(=O)Cn2c(=O)n(CCc3ccccc3)c(=O)c3ccccc32)CC1,n,140,n,n,n,n,138,n,n
FC(F)c1nnc2c(Cl)cc(C(F)(F)F)cn12,n,n,n,n,n,n,x,x,x
Cc1csc2ncc(C(=O)Nc3ccon3)c(=O)n12,n,n,n,n,n,n,x,x,x
